ChEMBL document CHEMBL4130604, “Germacrane-Type Sesquiterpenoids with Antiproliferative Activities from Eupatorium chinense” (J Nat Prod, 2018)

How the values were obtained:
Format in all cases: functional, cell-based
CNE-2 = experiment: Antiproliferative activity against human CNE2 cells after 48 hrs by MTT assay; conditions: CNE-2, 48 h
Method in brief: (§1)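 Cytotoxicity was read by MTT method on human Caski cervical, MDA-MB-231 breast, CNE2 nasopharyngeal and HepG2 hepatocellular carcinoma lines. Mitomycin C served as positive control, and medium containing 0.1% DMSO was the negative control. IC50 values are reported in μM. Other details follow an earlier protocol.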

Ca-Ski = experiment: Antiproliferative activity against human CaSki cells after 48 hrs by MTT assay; method in brief: as §1
HepG2 = experiment: Antiproliferative activity against human HepG2 cells after 48 hrs by MTT assay; conditions: HepG2, 48 h; method in brief: as §1
MDA-MB-231 = experiment: Antiproliferative activity against human MDA-MB-231 cells after 48 hrs by MTT assay; conditions: MDA-MB-231, 48 h; method in brief: as §1

| IC50 (HepG2) [µM] | IC50 (MDA-MB-231) [µM] | SMILES | IC50 (CNE-2) [µM] | IC50 (Ca-Ski) [µM] |
| --- | --- | --- | --- | --- |
| 3.6 | 0.8 | C=C1C(=O)O[C@@H]2/C=C(/C)[C@@H](OC(C)=O)C/C=C(\C)C[C@@H](OC(=O)/C(=C\C)CO)[C@@H]12 | > 10 | > 10 |
| > 10 | > 10 | C=C1C(=O)O[C@@H]2/C=C(/C)[C@@H](OC(C)=O)[C@H](OC(C)=O)/C=C(\C)C[C@@H](OC(=O)/C(=C\C)CO)[C@@H]12 | > 10 | > 10 |
| > 10 | > 10 | C=C1C(=O)O[C@@H]2/C=C(/COC(C)=O)[C@@H](OC(C)=O)C/C=C(\C)C[C@@H](OC(=O)/C(C)=C/CO)[C@@H]12 | > 10 | > 10 |
| > 10 | > 10 | C=C1C(=O)O[C@@H]2/C=C(/CO)[C@@H](OC(C)=O)C[C@@H](O)C(=C)C[C@@H](OC(=O)/C(=C\C)CO)[C@@H]12 | > 10 | > 10 |

Further lines, the molecule ahead of its results:

| SMILES | IC50 (HepG2) [µM] | IC50 (MDA-MB-231) [µM] | IC50 (CNE-2) [µM] | IC50 (Ca-Ski) [µM] |
| --- | --- | --- | --- | --- |
| C=C1C(=O)O[C@@H]2/C=C(/C)[C@@H](OC(C)=O)C[C@@H](O)C(=C)C[C@@H](OC(=O)/C(=C\C)CO)[C@@H]12 | > 10 | > 10 | > 10 | > 10 |
| C=C1C(=O)O[C@@H]2/C=C(/C)[C@@H](OC(C)=O)[C@H](O)/C=C(\C)C[C@@H](OC(=O)/C(=C\C)CO)[C@@H]12 | > 10 | > 10 | > 10 | > 10 |
| C=C1C(=O)O[C@@H]2/C=C(/CO)[C@@H](OC(C)=O)C/C=C(\C)C[C@@H](OC(=O)/C(C)=C/C)[C@@H]12 | > 10 | > 10 | > 10 | > 10 |
| C=C1C(=O)O[C@@H]2/C=C(/CO)[C@@H](OC(C)=O)C/C=C(\C)C[C@@H](OC(=O)/C(=C\C)CO)[C@@H]12 | 7.6 | > 10 | > 10 | > 10 |
| C=C1C(=O)O[C@@H]2/C=C(/C)[C@H](OC(C)=O)C/C=C(\C)C[C@@H](OC(=O)/C(=C\C)CO)[C@@H]12 | 6.3 | 3.3 | > 10 | > 10 |
| CO[C@@]12[C@H](COC(N)=O)C3=C(C(=O)C(C)=C(N)C3=O)N1C[C@@H]1N[C@@H]12 [MITOMYCIN] | > 10 | 4.4 | > 10 | > 10 |
